Measurements gathered from unrelated publications.
Compare with care: the assays were run in different laboratories.
Matrix: plasma

For `CN(C)Cc1ccc(S(=O)(=O)n2ccc(/C=C/C(=O)NO)c2)cc1`, the half-life was ~4 h (human; oral; patients).
`CCNCCCNC/C=C\CNCCCNCC` has a half-life of 0.19 h (human; intravenous; 100 mg; patients, infusion).
`O=C(/C=C/c1cccc(S(=O)(=O)Nc2ccccc2)c1)NO` gave a half-life of 1.43 h (human; intravenous; 1900 mg/m²; patients).
The half-life of `Cn1cc(-c2ccc(S(=O)(=O)[C@@H]3C[C@@H](C(=O)NC4(C#N)CC4)N(C(=O)C4(C(F)(F)F)CC4)C3)c(C(F)(F)F)c2)cn1` is reported as 5.47 h (human; oral; 1 mg; single dose, fasted, healthy volunteers).
`COc1cc(C(=O)NC2CCN(C)CC2)c(F)cc1Nc1ncc(C(F)(F)F)c(Oc2cccc3c2C(=O)N(C)C3)n1` gave a half-life of 21.5 h (human; oral; 50 mg; multiple doses, once daily, patients).
`Cc1cc(Nc2ncc(Cl)c(Nc3ccccc3S(=O)(=O)C(C)C)n2)c2c(c1C1CCN(C)CC1)C[C@@H](C)O2` has a half-life of 34.7 h (human; oral; 160 mg; single dose, fed).
The half-life of `CO[C@H]1CC[C@H](N2C(=O)CNc3ncc(-c4ccc(C(C)(C)O)nc4)nc32)CC1` is reported as 5.64 h (human; oral; 60 mg; patients).
`C[C@@H](c1ccc2nccn2c1)n1nnc2ncc(-c3cnn(C)c3)nc21` gave a half-life of 7.1 h (human; oral; 600 mg).
The half-life of `CS(=O)(=O)CCC#N` is reported as 24.7 h (human; oral; 1000 mg; multiple doses, once daily).
With `CCOc1cc2ncc(C#N)c(Nc3ccc(OCc4ccccn4)c(Cl)c3)c2cc1NC(=O)/C=C/[C@H]1CCCN1C` the half-life was 12.9 h (human; oral; 80 mg; single dose).
The half-life of `CC(C)n1cc(C#N)c2cc(-n3cc(C(=O)O)cn3)ccc21` is reported as 6.6 h (human; oral; 100 mg; single dose, fasted, healthy volunteers).
With `c1cnc2ccc(Nc3nc(NC4CC4)c4nc[nH]c4n3)cc2c1` the half-life was 3.6 h (human; oral; 400 mg/m²; patients).
The half-life of `C#C[C@]1(COP(=O)(O)OP(=O)(O)OP(=O)(O)O)O[C@@H](n2cnc3c(N)nc(F)nc32)C[C@@H]1O` is reported as 116 h (human; oral; 200 mg; single dose).
`O=C(Nc1c(Cl)cncc1Cl)c1ccc(OC(F)F)c(OCC2CC2)c1` gave a half-life of 19.9 h (human; oral; 0.5 mg; single dose).
With `COc1ccc([C@@H]2CN(C(=O)[C@@H](O)CO)C[C@@]2(C)[C@@H](C)O)cc1OC1CN(c2ccc(C)cn2)C1` the half-life was 11.9 h (human; oral; 5 mg; single dose, healthy volunteers).
`C[C@@H](Nc1cc(F)cc(F)c1)c1cc(C(=O)N(C)C)cc2c(=O)cc(N3CCOCC3)oc12` has a half-life of 3.79 h (human; oral; 30 mg; patients).
`COCCOc1cnc2ccn([C@H](C)c3nnc4c(F)cc(-c5cnn(C)c5)cn34)c(=O)c2c1` gave a half-life of 9.9 h (human; oral; 150 mg; multiple doses, once daily, patients).
`Cc1nc(-c2cn3c(n2)-c2ccc(-c4cnn(C(C)(C)C(N)=O)c4)cc2OCC3)n(C(C)C)n1` gave a half-life of 22.4 h (human; oral; 6 mg; patients).
`CO[C@@H]1[C@H](OC(=O)N2CC(CCN3CCOCC3)C2)CC[C@]2(CO2)[C@H]1[C@@]1(C)O[C@@H]1CC=C(C)C` gave a half-life of 0.56 h (human; subcutaneous; 0.6 mg; single dose, healthy volunteers).
The half-life of `CC(C)(Sc1ccncc1-c1ccc(C#N)c2ccccc12)C(=O)O` is reported as 12.7 h (male human; oral; 5 mg; single dose, fed, healthy volunteers).
For `O=c1c(O)c(-c2ccc(O)c(O)c2)oc2cc(O)cc(O)c12`, the half-life was 6.26 h (human; oral; 500 mg; single dose, fasted, healthy volunteers).
`CC(C)[C@](O)(c1ccc2cc(OC(F)F)c(OC(F)F)cc2c1)c1c[nH]nn1` gave a half-life of 6.4 h (female human; oral; 450 mg; single dose).
`NS(=O)(=O)NCCNc1nonc1C(=NO)Nc1ccc(F)c(Br)c1` gave a half-life of 3 h (human; oral; 700 mg; multiple doses, twice daily, steady state, patients).
The half-life of `CC(C)(O)c1ccccc1-c1ccc2[nH]c(/C=C/c3ccc(C(F)(F)F)cc3)nc2c1` is reported as 47.8 h (male human; oral; 2 mg; single dose, fasted, healthy volunteers).
For `CC(=O)Oc1ccccc1C(=O)O`, the half-life was 0.53 h (human; oral; 650 mg; healthy volunteers).
For `CO[C@H]1/C=C\C=C(/C)C(=O)NC2=CC(=O)C(NCCN(C)C)=C(C[C@@H](C)C[C@H](OC)[C@H](O)[C@@H](C)/C=C(\C)[C@@H]1OC(N)=O)C2=O`, the half-life was 14.1 h (human; intravenous; 12 mg/m²; patients, infusion).
